Experimental data: ChEMBL document CHEMBL1153469, “Antimicrobial and immunomodulatory properties of prenylated xanthones from twigs of Garcinia staudtii” (Bioorg Med Chem, 2009)
Converted amounts (≈) assume the structure as drawn.

Key:
Neutrophil [1] = test: Immunomodulatory activity in polymorphoneutrophils assessed as suppression of phagocytosis activity 30 mins by luminol-enhanced chemiluminescence assay; format: functional, cell-based
Summary of the method: (§1)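 Luminol-enhanced chemiluminescence was run on neutrophils (1 × 10^7) or monocytes (1 × 10^6) in HBSS with Ca/Mg. Cells were preincubated 30 min with compound (3.1–50 µg/mL), then zymosan (20 mg/mL stock) and luminol (7 × 10^-5 M stock) were added, to 0.2 mL final. HBSS alone served as control. Fifty luminometer scans were taken at 30 s intervals, with readings expressed relative to untreated control.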

PBMC [2] = test: Immunomodulatory activity in human PBMC assessed as inhibition of phytohemagglutinin-stimulated IL2 release after 18 hrs by ELISA; format: functional, cell-based
Summary of the method: (§2)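 Donor PBMCs were Ficoll-isolated and cultured in RPMI-1640 with 10% AB human serum, at 10^5 cells/well, with or without PHA 1.25 µg/mL. Compounds were tested at 16, 4, 1 and 0.5 µg/mL for 18 h at 37 °C in 5% CO2. Supernatants were cleared by 1000g centrifugation at 4 °C. IL-2, IL-4 and IFN-γ were measured by ELISA kit.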

[3] = Immunomodulatory activity in MNC assessed as suppression of phagocytosis activity after 30 mins by luminol-enhanced chemiluminescence assay; format: functional; summary of the method: as §1
Neutrophil [4] = test: Immunomodulatory activity in polymorphoneutrophils assessed as inhibition of fMLP-induced cellular chemotaxis at 5 ug/mL pre-incubated 1 hr before fMLP challenge measured after 1 hr using hematoxylin staining by light microscopy; format: functional
Summary of the method: (§3)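 PMN chemotaxis was measured in a modified Boyden chamber. fMLP (10^-8 M) was placed in the lower well, separated by a cellulose filter (2 µm pores). 5 × 10^4 cells in HBSS with Ca/Mg went in the upper well, with compounds at 2.5, 5 or 25 µg/mL, in duplicate. The DMSO:HBSS (1:1) buffer served as control. After 60 min at 37 °C in CO2, cells in the filter were hematoxylin-stained and migration distance was measured in five random fields.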

PBMC [5] = test: Immunomodulatory activity in human PBMC assessed as phytohemagglutinin-stimulated IL4 release at 0.5 to 16 ug/mL after 18 hrs by ELISA; format: functional; summary of the method: as §2
Neutrophil [6] = test: Immunomodulatory activity in polymorphoneutrophils assessed as inhibition of fMLP-induced cellular chemotaxis at 25 ug/mL after 1 hr using hematoxylin staining by light microscopy; format: functional; summary of the method: as §3
Neutrophil [7] = test: Immunomodulatory activity in polymorphoneutrophils assessed as inhibition of fMLP-induced cellular chemotaxis at 2.5 ug/mL pre-incubated 1 hr before fMLP challenge measured after 1 hr using hematoxylin staining by light microscopy; format: functional; summary of the method: as §3
PBMC [8] = test: cells; settings: Homo sapiens
PBMC [9] = test: Immunomodulatory activity in human PBMC assessed as phytohemagglutinin-stimulated IL2 release at 0.5 to 16 ug/mL after 18 hrs by ELISA; format: functional; summary of the method: as §2
[10] = Cytotoxicity against polymorphoneutrophils at 3.1 to 50 ug/mL; format: cell-based; settings: neutrophil
PBMC [11] = test: Immunomodulatory activity in human PBMC assessed as inhibition of phytohemagglutinin-stimulated IL4 release after 18 hrs by ELISA; format: functional, cell-based; summary of the method: as §2
PBMC [12] = test: Immunomodulatory activity in human PBMC assessed as inhibition of phytohemagglutinin-stimulated IFN-gamma release after 18 hrs by ELISA; format: functional, cell-based; summary of the method: as §2
[13] = Cytotoxicity against MDBK cells at 50 ug/mL after 72 hrs by MTT assay; format: cell-based, Bos taurus; settings: cattle
Summary of the method: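 MDBK adherent cells at 2 × 10^5 cells/mL were exposed to serial compound dilutions (0.195–50 µg/mL), with viability examined after 72 h. MTT (2 mg/mL) was added for 2–3 h at 37 °C. Cells were washed with PBS and the formazan dissolved in DMSO, with 15 min agitation at 37 °C. Absorbance was read at 540 nm, and viability was taken as the OD ratio to control.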

[14] = Cytotoxicity against MNC at 3.1 to 50 ug/mL
Neutrophil [15] = test: Immunomodulatory activity in polymorphoneutrophils assessed as inhibition of fMLP-induced cellular chemotaxis at 2.5 to 25 ug/mL after 1 hr using hematoxylin staining by light microscopy; format: functional; summary of the method: as §3
PBMC [16] = test: Immunomodulatory activity in human PBMC assessed as phytohemagglutinin-stimulated IFN-gamma release at 0.5 to 16 ug/mL after 18 hrs by ELISA; format: functional; summary of the method: as §2
PBMC [17] = test: Immunomodulatory activity in human PBMC assessed as inhibition of phytohemagglutinin-stimulated IFN-gamma release at 0.5 ug/mL after 18 hrs by ELISA; format: functional; summary of the method: as §2
[18] = Immunomodulatory activity in MNC assessed as suppression of phagocytosis activity at 3.1 ug/mL after 30 mins by luminol-enhanced chemiluminescence assay
PBMC [19] = test: Immunomodulatory activity in human PBMC assessed as inhibition of phytohemagglutinin-stimulated IL2 release at 0.5 ug/mL after 18 hrs by ELISA; format: functional; summary of the method: as §2
PBMC [20] = test: Immunomodulatory activity in human PBMC assessed as inhibition of phytohemagglutinin-induced T-cell proliferation at 12.5 ug/mL after 72 hrs by [3H]thymidine incorporation assay; format: functional
Summary of the method: (§4)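 PBMCs were isolated from heparinized venous blood of a healthy adult donor by Ficoll–Hypaque gradient. Cells at 5 × 10^5 cells/mL were stimulated with PHA 5 µg/mL, with compounds at 3.1–100 µg/mL final, in triplicate. Incubation was 72 h at 37 °C in 5% CO2, then a 0.5 µCi/well [3H]thymidine pulse for 18 h further. Incorporation was counted by liquid scintillation as mean CPM.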

Neutrophil [21] = test: Immunomodulatory activity in polymorphoneutrophils assessed as suppression of phagocytosis activity at 3.1 ug/mL after 30 mins by luminol-enhanced chemiluminescence assay
PBMC [22] = test: Immunomodulatory activity in human PBMC assessed as inhibition of phytohemagglutinin-stimulated IL4 release at 1 ug/mL after 18 hrs; format: functional; summary of the method: as §2
[23] = Immunomodulatory activity in MNC assessed as stimulation of reactive oxygen species release at 3.1 ug/mL after 30 mins by luminol-enhanced chemiluminescence assay; format: functional; summary of the method: as §1
[24] = Immunomodulatory activity in MNC assessed as inhibition of reactive oxygen species release at 50 ug/mL after 30 mins by luminol-enhanced chemiluminescence assay; format: functional; parameters: scale not given: the % may be the effect or the level left; summary of the method: as §1
[25] = Immunomodulatory activity in MNC assessed as inhibition of reactive oxygen species release at 25 ug/mL after 30 mins by luminol-enhanced chemiluminescence assay; format: functional; parameters: scale not given: the % may be the effect or the level left; summary of the method: as §1
PBMC [26] = test: Immunomodulatory activity in human PBMC assessed as inhibition of phytohemagglutinin-induced T-cell proliferation at 3.1 ug/mL after 72 hrs by [3H]thymidine incorporation assay; format: functional; summary of the method: as §4
PBMC [27] = test: Immunomodulatory activity in human PBMC assessed as inhibition of phytohemagglutinin-induced T-cell proliferation at 6.125 ug/mL after 72 hrs by [3H]thymidine incorporation assay; format: functional; summary of the method: as §4

Compound: CC(C)=CCc1c2c(c3oc4c(O)cc(O)cc4c(=O)c3c1O)C=CC(C)(C)O2 [STAUDTIIXANTHONE C]
- Activity (Neutrophil [1]): Dose-dependent effect
- inhibition (PBMC [2]): Dose-dependent effect
- Activity [3]: Dose-dependent effect
- inhibition at 5 µg/mL (Neutrophil [4]): 42.2%
- Activity (PBMC [5]): 120.5 pg/mL
- inhibition at 25 µg/mL (Neutrophil [6]): 46%
- inhibition at 2.5 µg/mL (Neutrophil [7]): 36.4%
- IC50 (PBMC [8]): 12.7 µg/mL (≈ 32.2 µM)
- Activity (PBMC [9]): 528.5 pg/mL
- Activity [10]: Non-toxic
- inhibition (PBMC [11]): Dose-dependent effect
- inhibition (PBMC [12]): Dose-dependent effect
- Activity [13]: Non-toxic
- Activity [14]: Non-toxic
- inhibition (INH) (Neutrophil [15]): 27%
- Activity (PBMC [16]): 4033.7 pg/mL

Compound: CC(C)=CCc1c(O)c(CC=C(C)C)c2oc3c(O)cc(O)cc3c(=O)c2c1O [STAUDTIIXANTHONE A]
- inhibition at 0.5 µg/mL (PBMC [17]): 62.5%
- Activity (Neutrophil [1]): Dose-dependent effect
- inhibition (PBMC [2]): Dose-dependent effect
- Activity [3]: Dose-dependent effect
- Activity (PBMC [5]): 120.5 pg/mL
- IC50 (PBMC [8]): 6.2 µg/mL (≈ 15.6 µM)
- Activity (PBMC [9]): 528.5 pg/mL
- Activity [10]: Non-toxic
- inhibition (PBMC [11]): Dose-dependent effect
- Activity [18]: 73%
- inhibition (PBMC [12]): Dose-dependent effect
- inhibition at 0.5 µg/mL (PBMC [19]): 68.2%
- Activity [13]: Non-toxic
- inhibition at 12.5 µg/mL (PBMC [20]): 94.3%
- Activity [14]: Non-toxic
- inhibition (INH) (Neutrophil [15]): 27%
- Activity (PBMC [16]): 4033.7 pg/mL
- Activity (Neutrophil [21]): 73%
- inhibition at 1 µg/mL (PBMC [22]): 88.1%

Compound: CC(C)=CCc1c2c(c(O)c3c(=O)c4cc(O)cc(O)c4oc13)C=CC(C)(C)O2 [STAUDTIIXANTHONE B]
- Activity (Neutrophil [1]): Dose-dependent effect
- inhibition (PBMC [2]): Dose-dependent effect
- Activity [3]: Dose-dependent effect
- Activity (PBMC [5]): 120.5 pg/mL
- IC50 (PBMC [8]): 6.4 µg/mL (≈ 16.2 µM)
- Activity (PBMC [9]): 528.5 pg/mL
- Activity [10]: Non-toxic
- inhibition (PBMC [11]): Dose-dependent effect
- inhibition (PBMC [12]): Dose-dependent effect
- Activity [13]: Non-toxic
- inhibition at 12.5 µg/mL (PBMC [20]): 97.1%
- Activity [14]: Non-toxic
- inhibition (INH) (Neutrophil [15]): 27%
- Activity (PBMC [16]): 4033.7 pg/mL

Compound: COc1cc2oc3c4c(cc(O)c3c(=O)c2c2c1OC(C)(C)CC2)OC(C)(C)CC4 [STAUDTIIXANTHONE D]
- Activity (Neutrophil [1]): Dose-dependent effect
- Activity [3]: Dose-dependent effect
- Activity [23]: 24%
- Activity (PBMC [5]): 120.5 pg/mL
- Activity [24]: 70%
- IC50 (PBMC [8]): 3.7 µg/mL (≈ 9.01 µM)
- Activity (PBMC [9]): 528.5 pg/mL
- Activity [10]: Non-toxic
- Activity [13]: Non-toxic
- Activity [25]: 59%
- Activity [14]: Non-toxic
- inhibition at 3.1 µg/mL (PBMC [26]): 44.9%
- inhibition at 6.125 µg/mL (PBMC [27]): 70.4%
- inhibition (INH) (Neutrophil [15]): 27%
- Activity (PBMC [16]): 4033.7 pg/mL
